# Test: Toxicity liver stage against HepG2, at 10uM
# Format: cell-based
# Design: test concentration 10 uM, cell line HepG2-A16-CD81EGFP
# Conditions: human, HepG2-A16-CD81EGFP cells; read-out: INHIBITION
# Method in brief: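 Uninfected HepG2-A16-CD81EGFP cells, 3 × 10^3 per well, 1536-well, plated on prespotted compound at 10 μM final, parasite-free screening media added to match infected plates; puromycin 10 μM positive, DMSO 0.5% negative; run in parallel with 48 h PbLuc assay at 37 °C, 5% CO2; viability by CellTiter-Glo luminescence, normalized to controls.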
row,Structure (SMILES),cytotoxicity at 10 µM [%]
1,COc1nonc1NCn1nc(C)cc1C,-15
2,CC(CNC(=O)Nc1ccc(C#N)cc1)N1CCc2ccccc21 (configuration not stated),-5.71
3,Cc1ccc(S(=O)(=O)n2ccn(C(=O)CC(C)C)c2=O)cc1,11.2
4,CN(C)S(=O)(=O)N1CCC(Oc2cccnn2)CC1,3.05
5,CC(C)C(=O)N1CCN(C(=O)N(C)C)CC2(CC(=O)N(C)C2)C1 (configuration not stated),-21
6,CC(C)=CCC/C(C)=C\CNCc1ccco1,-12.6
7,CCOC(=O)N1CCN(C(=O)c2sc(-c3ccccc3F)nc2C)CC1,20
8,Cc1c(Br)cnn1C(C)C(=O)Nc1nncs1 (configuration not stated),-4.61
9,COc1c(C2SCC(=O)Nc3[nH]ncc32)cc2c(c1OC)OCO2 (configuration not stated),0.219
10,Cc1ccnc(NC(=O)c2cccc(OCc3nnnn3C)c2)c1,-0.319
11,Cn1cccc1C(=O)NCc1ccnc(C2CCCOC2)n1 (configuration not stated),3.41
12,Cn1cc(CN2CCC(c3cc(CCO)[nH]n3)C2)cn1 (configuration not stated),3.19
13,CC(C)N1CCC2(CC1)C[C@@H](O)[C@H](c1ccccc1)NC2=O,-16.7
14,CN(C)C(=O)c1cn[nH]c1C1(C)CCCN(Cc2ccccn2)C1 (configuration not stated),4.68
15,CC1(C(=O)N2CCOCC2)CN(Cc2c[nH]cn2)CCO1 (configuration not stated),-4.61
16,O[C@@H]1CN(Cc2ccncc2)C[C@H]1Oc1ccccc1,-1.44
17,O=C(Cn1c(=O)n(Cc2ccco2)c2ncccc21)NC1CC1,-6.33
18,COc1ncc(C2(O)CCN(Cc3cc(F)cc(F)c3)CC2)c(OC)n1,0.331
19,O=C(N[C@@H]1CN(Cc2ccc3cc[nH]c3c2)C[C@H]1O)c1cnccn1,-8.22
20,Cn1nc(C2CCCN2)c2c(C(=O)NC3CC3)cc(C3CC3)nc21 (configuration not stated),15.3
21,O=C(O)c1ccccc1CN1CCC2(Cc3ccccc3CNC2=O)C1 (configuration not stated),8.21

row,Structure (SMILES),cytotoxicity at 10 µM [%]
1,CCCC(=O)N1Cc2ccccc2CC2(CCN(C)C2)C1 (configuration not stated),2.71
2,CCNc1ncnc2c1CN(C1CCCNCC1)C(=O)CN2C (configuration not stated),5.5
3,O=C(NC1CCN(CC2CCCC2)C1)N1CCC(OCC2CC2)CC1 (configuration not stated),9.86
4,Cn1cnc(S(=O)(=O)N2CCCc3cccc(F)c32)c1Cl,-4.63
5,CC(=O)Nc1ccc(CNCC(O)c2ccccc2)cc1 (configuration not stated),-10.1
6,CCc1ccc(CNC(=O)Nc2cc(C)on2)s1,-11.6
7,O=C(CN1CCc2cncnc2C1)N1CCc2sccc2C1,11.9
8,O=C(NC1CCN(c2ncccn2)CC1)c1sccc1C1CC1,-5.75
9,Cc1ccc(S(=O)(=O)NCCc2cccnc2)cc1C,0.645
10,N#CCc1ccc(NC(=O)CNc2ccc(Br)cc2F)cc1,0.997
11,CN(CCn1cccn1)C1CCCN(Cc2noc(C3CC3)n2)C1 (configuration not stated),15
12,CC(=O)NCc1ccc(C(=O)N2CCCC(n3cncn3)C2)o1 (configuration not stated),17.1
13,O=C(O)CCN(Cc1ccc(F)c(F)c1)C(=O)C1CC1,1.04
14,O=C(CCN1CCC(c2cc3ccccc3[nH]2)CC1)N1CCOCC1,-3.81
15,Cc1csc(CCCNC(C)CC(=O)Nc2ccc(F)cc2)n1 (configuration not stated),1.52
16,O=C(O)c1ccc(CCNC(=O)C2(O)Cc3ccccc3C2)cc1,3.69
17,COc1cccc(CNCCc2cc(F)cc3c2OCOC3)c1,-23.1
18,Cn1ccnc1-c1cn(CCc2nnc(N)s2)nn1,-4.3
19,COC(=O)c1cc(OCC2CCC2)cc(C(=O)NCC(C)(C)O)c1,4.01
20,CNC(=O)CNCC1(O)CCCN(Cc2ccc(F)c(F)c2)C1=O (configuration not stated),-9.88
21,CSCC(=O)N[C@H]1CN(Cc2c(C)noc2C)C[C@@H]1C(C)C,5.4

row,Structure (SMILES),cytotoxicity at 10 µM [%]
1,Cc1nc(C(C)NC(=O)c2cn(Cc3ccc(Cl)cc3)nn2)n[nH]1 (configuration not stated),10.2
2,O=C(O)c1ccnc(-c2ccnc(N3CCC4(CCO4)CC3)n2)c1,-10.7
3,Cc1nsc(NC(=O)NC2CCCN(C)C2)n1 (configuration not stated),-17.1
4,CCN1CCC(CC(=O)NC[C@H]2CCc3ccccc3O2)CC1,-28.4
5,Cc1nnc(CNC(=O)[C@@H]2C[C@H](NC(=O)C(C)(C)C)CN2C)[nH]1,1.76
6,Cc1ccc(C)c(-n2cc(CN3CC[C@@H](O)C3)c(-c3ccccc3)n2)c1,-6.77
7,COc1ccc(CN2CCN(CC3CC3)[C@@H]3CS(=O)(=O)C[C@@H]32)cc1C,-1.95
8,COCC(=O)N1CCCC(C(=O)N(C)CCCc2cnn(C)c2)C1 (configuration not stated),-137
9,CN1CCN(C(=O)C2CN(Cc3cc4ccccc4o3)CCN2)CC1 (configuration not stated),-8.2
10,Cn1ccc2ccc(C(=O)N3CCN(C(=O)N4CCOCC4)CC3)cc21,-21.1
11,Cc1noc(C)c1CN1CC2(CCN(C(=O)c3cscn3)CC2)CC1=O,-8.86
12,COc1ccc(-n2nnc(C(=O)NC(C)C)c2C2CC2)cc1,-14.7
13,O=C1CCC(=O)N1c1nn(Cc2ccc(F)cc2)cc1Cl,-13.2
14,O=C(Cc1ccsc1)N1CCC(n2nc(-c3ccco3)ccc2=O)CC1,-8.98
15,CN1CCN(C2CCN(CCOc3ccccc3)CC2)C1=O,-2.15
16,CCn1cc(CN2CCCN(C(=O)CCN3CCCC3=O)CC2)cn1,0.428
17,Cc1ccsc1CNC(=O)CCc1c(C)nc2cc(O)nn2c1C,-7.01
18,CC1CCN(CCNC(=O)c2scnc2Cl)CC1,-4.2
19,COc1c(CNC2CCN(c3ccccn3)CC2)c(C(C)C)nn1C,-8.06
20,CCCc1nc(C(C)(C)NC(=O)C2CC(=O)N(C3CC3)C2)no1 (configuration not stated),-4.41
21,CCc1nc(C2CCCN2C(=O)CCc2nc(C(C)(C)C)no2)no1 (configuration not stated),-0.819

row,Structure (SMILES),cytotoxicity at 10 µM [%]
1,Cc1nccn1C1CCCN(C(=O)COC2CCCC2)C1 (configuration not stated),-10.5
2,Cc1cnn(CC(=O)N2CCC(Nc3ccc(C)nn3)CC2)c1,-21.2
3,Cc1cc(CN2CCCC(c3cc(C(F)(F)F)[nH]n3)C2)no1 (configuration not stated),-0.674
4,NC(=O)CN1CCCN(C(=O)Cc2ccc3c(c2)OCCO3)CC1,0.169
5,Cc1cc(NC(=O)NCC2COc3ccccc3C2)no1 (configuration not stated),-9.47
6,Cc1cn2c(n1)CCC(NC(=O)c1[nH]ncc1Br)C2 (configuration not stated),-6.49
7,FC(F)(F)COCCN1CCOC(Cn2cccn2)C1 (configuration not stated),-6.1
8,O=C(O)c1cc(S(=O)(=O)Nc2cc(F)cc(F)c2)cc2c1OCCO2,-12.6
9,Cc1nc(C)n(CC2CCCN2CC(=O)Nc2cc(C)on2)n1 (configuration not stated),-2.11
10,c1cc(CNCC2CNc3ccnn3C2)cc(OC2CCCCC2)n1 (configuration not stated),-8.78
11,Cc1cnc2c(S(=O)(=O)NCC3CCS(=O)(=O)C3)cccc2c1 (configuration not stated),-7.52
12,COc1ccc(CC(=O)N2CCN(c3nccn3C)CC2)cc1,5.06
13,CN(C)CCOCC1CN(C(=O)c2ccnnc2)Cc2ccnn2C1 (configuration not stated),7.89
14,Cc1nc(C)c(C(=O)N2CCc3nc4c(C)csc4c(=O)n3CC2)s1,4.11
15,O=C1[C@H]2CN(CC3CC3)C[C@H]2CN1Cc1cccc(F)c1,5.56
16,CC(C)C(=O)N1CCCC(c2cc(C(F)F)n3ncnc3n2)C1 (configuration not stated),1.18
17,O=C(NCCCN1CCOCC1)c1ccn(-c2ccc3ccccn23)n1,5.17
18,Cn1cc(CCC(=O)N2C[C@@H]3CC[C@H]2CN(Cc2cccnc2)C3)cn1,-12.4
19,CC(C)Cc1cc(CN2C[C@@H]3CC[C@H]2CN(Cc2cscn2)C3)n[nH]1,-2.03
